Columns and labels:
Mus musculus [1] = assay: The in vivo tissue distribution of mouse blood without Propranolol preadministration in 180 min, value was fractional dose per fractional body weight of the organ; conditions: 3 h
Mus musculus [2] = assay: The in vivo tissue distribution of mouse lung with Propranolol administration after 90 min, value was fractional dose per fractional body weight of the organ; type: ADME, organism-based; conditions: 1.5 h
Method in brief: (§1)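 Male CF-1 mice (25–30 g) anaesthetised with 2 mg sodium pentobarbital ip; blocked group given 0.1 mL of […] propranolol iv via tail vein (200 μg, 6.6 mg/kg), tracer 30 min later. 0.1 mL of 1–2 mCi/mL [18F]-labelled enantiomer iv via tail vein; killed by cervical dislocation, organs weighed and counted against weighed standards. %ID/g × body weight/100 gives unitless uptake; five mice per point (heart, blood, lung, kidney, liver, bone); mean ± SD.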

Mus musculus [3] = assay: The in vivo tissue distribution of mouse blood without Propranolol preadministration in 90 min, value was fractional dose per fractional body weight of the organ; conditions: 1.5 h
Mus musculus [4] = assay: The in vivo tissue distribution of mouse lung without Propranolol preadministration in 180 min, value was fractional dose per fractional body weight of the organ; conditions: 3 h
Mus musculus [5] = assay: The in vivo tissue distribution of mouse lung without Propranolol preadministration in 20 min, value was fractional dose per fractional body weight of the organ
Mus musculus [6] = assay: The in vivo tissue distribution of mouse liver with Propranolol administration after 120 min, value was fractional dose per fractional body weight of the organ; type: ADME, organism-based; conditions: 2 h
Method in brief: (§2)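 Male CF-1 mice (25–30 g), anesthetised with 2 mg sodium pentobarbital ip 30 min before tracer. Where blocked, propranolol iv via tail vein (0.1 mL of […]; […]) about 30 min before tracer. Tracer given by tail vein, 0.1 mL at 1–2 mCi/mL. Mice killed by cervical dislocation at set times, organs weighed and counted. %ID/g × body weight/100 gives unitless uptake. Heart, brain, blood, lung, kidney, liver and bone n=5; average ± SD.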

Mus musculus [7] = assay: The in vivo tissue distribution of mouse bone with Propranolol preadministration in 20 min, value was fractional dose per fractional body weight of the organ; type: ADME, organism-based, Bone element
Method in brief: as §2

Mus musculus [8] = assay: The in vivo tissue distribution of mouse liver without Propranolol preadministration in 60 min, value was fractional dose per fractional body weight of the organ; conditions: 1 h
Mus musculus [9] = assay: The in vivo tissue distribution of mouse kidney without Propranolol preadministration in 20 min, value was fractional dose per fractional body weight of the organ
Mus musculus [10] = assay: The in vivo tissue distribution of mouse brain with Propranolol administration after 90 min, value was fractional dose per fractional body weight of the organ; type: ADME, organism-based; conditions: 1.5 h
Method in brief: as §2

Mus musculus [11] = assay: The in vivo tissue distribution of mouse blood with Propranolol administration after 20 min, value was fractional dose per fractional body weight of the organ; type: ADME, organism-based
Method in brief: as §2

Mus musculus [12] = assay: The in vivo tissue distribution of mouse lung with Propranolol administration after 40 min, value was fractional dose per fractional body weight of the organ; type: ADME, organism-based
Method in brief: as §1

Mus musculus [13] = assay: The in vivo tissue distribution of mouse heart with Propranolol administration after 60 min, value was fractional dose per fractional body weight of the organ; type: ADME, organism-based; conditions: 1 h
Method in brief: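 Male CF-1 mice, 25–30 g, anesthetized with 2 mg sodium pentobarbital ip. Propranolol pretreatment was 0.1 mL of 1 mg/mL iv by tail vein. About 30 min later, 0.1 mL of 1–2 mCi/mL [18F]tracer was given by tail vein. Mice were killed by cervical dislocation at set times. Organs were weighed and counted against weighed dose standards. %ID/g × body weight/100 gave fractional dose per fractional body weight. Blood and heart n=5.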

[14] = The in vivo tissue distribution of mouse kidney without Propranolol preadministration in 180 min, value was fractional dose per fractional body weight of the organ; conditions: 3 h
Mus musculus [15] = assay: The in vivo tissue distribution of mouse heart without Propranolol preadministration in 40 min, value was fractional dose per fractional body weight of the organ
Mus musculus [16] = assay: The in vivo tissue distribution of mouse brain with Propranolol administration after 60 min, value was fractional dose per fractional body weight of the organ; type: ADME, organism-based; conditions: 1 h
Method in brief: as §2

Mus musculus [17] = assay: The in vivo tissue distribution of mouse blood without Propranolol preadministration in 40 min, value was fractional dose per fractional body weight of the organ
Mus musculus [18] = assay: The in vivo tissue distribution of mouse brain with Propranolol administration after 10 min, value was fractional dose per fractional body weight of the organ; type: ADME, organism-based
Method in brief: as §2

Mus musculus [19] = assay: The in vivo tissue distribution of mouse brain without Propranolol preadministration in 180 min, value was fractional dose per fractional body weight of the organ; conditions: 3 h
Mus musculus [20] = assay: The in vivo tissue distribution of mouse heart with Propranolol administration after 10 min, value was fractional dose per fractional body weight of the organ; type: ADME, organism-based
Method in brief: as §1

Mus musculus [21] = assay: The in vivo tissue distribution of mouse heart with Propranolol administration after 120 min, value was fractional dose per fractional body weight of the organ; type: ADME, organism-based; conditions: 2 h
Method in brief: (§3)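 Male CF-1 mice (25–30 g), given 2 mg sodium pentobarbital ip 30 min before tracer. Blocked groups received propranolol iv by tail vein, 0.1 mL of 1 mg/mL. About 30 min later, 0.1 mL of [18F]tracer (1–2 mCi/mL) was injected by tail vein. Mice were killed by cervical dislocation at set times, and organs were weighed and counted. Uptake is %ID/g × body weight/100, average ± SD; n=5 for heart, brain, blood, lung, kidney, liver and bone.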

Mus musculus [22] = assay: The in vivo tissue distribution of mouse bone with Propranolol administration after 40 min, value was fractional dose per fractional body weight of the organ; type: ADME, organism-based, Bone element
Method in brief: as §2

Mus musculus [23] = assay: The in vivo tissue distribution of mouse brain without Propranolol preadministration in 40 min, value was fractional dose per fractional body weight of the organ
Mus musculus [24] = assay: The in vivo tissue distribution of mouse kidney without Propranolol preadministration in 60 min, value was fractional dose per fractional body weight of the organ; conditions: 1 h
Mus musculus [25] = assay: The in vivo tissue distribution of mouse lung without Propranolol preadministration in 60 min, value was fractional dose per fractional body weight of the organ; conditions: 1 h
Mus musculus [26] = assay: The in vivo tissue distribution of mouse blood without Propranolol preadministration in 20 min, value was fractional dose per fractional body weight of the organ
Mus musculus [27] = assay: The in vivo tissue distribution of mouse blood with Propranolol administration after 90 min, value was fractional dose per fractional body weight of the organ; type: ADME, organism-based; conditions: 1.5 h
Method in brief: as §1

Mus musculus [28] = assay: The in vivo tissue distribution of mouse kidney with Propranolol administration after 120 min, value was fractional dose per fractional body weight of the organ; type: ADME, organism-based; conditions: 2 h
Method in brief: as §2

Mus musculus [29] = assay: The in vivo tissue distribution of mouse liver with Propranolol administration after 20 min, value was fractional dose per fractional body weight of the organ; type: ADME, organism-based
Method in brief: as §3

Compound `CC(C[18F])NC[C@H](O)COc1cccc2[nH]c3ccccc3c12` (stereo partly drawn) has a Dose/organ (Mus musculus [1]) of 0.43, a Dose/organ (Mus musculus [2]) of 1.06 and a Dose/organ (Mus musculus [3]) of 0.66. For the same compound, the Dose/organ (Mus musculus [4]) was 4.8, the Dose/organ (Mus musculus [5]) was 7.46 and the Dose/organ (Mus musculus [6]) was 0.66. The Dose/organ (Mus musculus [7]) was 0.65, the Dose/organ (Mus musculus [8]) was 1.32 and the Dose/organ (Mus musculus [9]) was 2.89. It also gave a Dose/organ (Mus musculus [10]) of 0.38, a Dose/organ (Mus musculus [11]) of 0.43 and a Dose/organ (Mus musculus [12]) of 1.98. The Dose/organ (Mus musculus [13]) was 0.29, the Dose/organ [14] was 0.71 and the Dose/organ (Mus musculus [15]) was 0.77. For the same compound, the Dose/organ (Mus musculus [16]) was 0.25, the Dose/organ (Mus musculus [17]) was 0.69 and the Dose/organ (Mus musculus [18]) was 1.23. The Dose/organ (Mus musculus [19]) was 0.67, the Dose/organ (Mus musculus [20]) was 1.06 and the Dose/organ (Mus musculus [21]) was 0.15. For the same compound, the Dose/organ (Mus musculus [22]) was 0.64, the Dose/organ (Mus musculus [23]) was 1.09 and the Dose/organ (Mus musculus [24]) was 1.39. For the same compound, the Dose/organ (Mus musculus [25]) was 5.34, the Dose/organ (Mus musculus [26]) was 0.71 and the Dose/organ (Mus musculus [27]) was 0.34. It also gave a Dose/organ (Mus musculus [28]) of 0.38 and a Dose/organ (Mus musculus [29]) of 1.85.

`CC(C[18F])NC[C@@H](O)COc1cccc2[nH]c3ccccc3c12` (stereo partly drawn) gave a Dose/organ (Mus musculus [1]) of 0.17, a Dose/organ (Mus musculus [2]) of 1.03 and a Dose/organ (Mus musculus [3]) of 0.43. For the same compound, the Dose/organ (Mus musculus [4]) was 0.84, the Dose/organ (Mus musculus [5]) was 5.1 and the Dose/organ (Mus musculus [6]) was 0.94. The Dose/organ (Mus musculus [7]) was 0.93, the Dose/organ (Mus musculus [8]) was 2.56 and the Dose/organ (Mus musculus [9]) was 4.8. It also gave a Dose/organ (Mus musculus [10]) of 0.42, a Dose/organ (Mus musculus [11]) of 0.57 and a Dose/organ (Mus musculus [12]) of 2. For the same compound, the Dose/organ (Mus musculus [13]) was 0.57, the Dose/organ [14] was 0.67 and the Dose/organ (Mus musculus [15]) was 0.76. For the same compound, the Dose/organ (Mus musculus [16]) was 0.62, the Dose/organ (Mus musculus [17]) was 0.63 and the Dose/organ (Mus musculus [18]) was 1.04. It also gave a Dose/organ (Mus musculus [19]) of 0.08, a Dose/organ (Mus musculus [20]) of 1 and a Dose/organ (Mus musculus [21]) of 0.27. For the same compound, the Dose/organ (Mus musculus [22]) was 0.83, the Dose/organ (Mus musculus [23]) was 0.73 and the Dose/organ (Mus musculus [24]) was 2.63. It also gave a Dose/organ (Mus musculus [25]) of 2.39, a Dose/organ (Mus musculus [26]) of 0.75 and a Dose/organ (Mus musculus [27]) of 0.47. The Dose/organ (Mus musculus [28]) was 0.63 and the Dose/organ (Mus musculus [29]) was 3.

— ChEMBL document CHEMBL1127345, “Synthesis, binding properties, and 18F labeling of fluorocarazolol, a high-affinity beta-adrenergic receptor antagonist” (J Med Chem, 1994)
